Reference: ChEMBL document CHEMBL4190252, “Synthesis, antitumor activity and CDK1 inhibiton of new thiazole nortopsentin analogues” (Eur J Med Chem, 2017)
The source made the active and inactive calls. The calls are words filed in the database; no cut-off is given here.

Tests used:
[1] = tested on: MCF7; assay: Induction of apoptosis in human MCF7 cells assessed as early apoptotic cells at 5 x 10^-8 M after 72 hrs by Annexin V/propidium iodide double staining-based flow cytometry (reference value: 1%); assay type: functional
Summary of the method: (§1)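 MCF-7 cells were grown in RPMI with 10% FBS, 2 mM L-glutamine and antibiotics at 37 °C in 5% CO2. They were seeded at 2.0 x 10^5 cells/cm2 in triplicate, left to adhere overnight, then treated for 72 h; DMSO 0.1% served as vehicle. Trypsinised cells at 2.0 x 10^5/mL were stained with annexin V-FITC and PI for 15 min at room temperature in the dark. At least 1.0 x 10^4 cells were gated into viable, early apoptotic, late apoptotic and necrotic quadrants.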

[2] = tested on: MCF7; assay: Induction of apoptosis in human MCF7 cells assessed as necrotic cells at 5 x 10^-8 M after 72 hrs by Annexin V/propidium iodide double staining-based flow cytometry (reference value: 0.1%); assay type: functional; summary of the method: as §1
[3] = tested on: MCF7; assay: Induction of apoptosis in human MCF7 cells assessed as late apoptotic cells at 5 x 10^-8 M after 72 hrs by Annexin V/propidium iodide double staining-based flow cytometry (reference value: 0%); assay type: functional; summary of the method: as §1
[4] = tested on: MCF7; assay: Induction of apoptosis in human MCF7 cells assessed as viable cells at 5 x 10^-8 M after 72 hrs by Annexin V/propidium iodide double staining-based flow cytometry (reference value: 98.9%); assay type: functional; conditions: MCF7, 72 h, read-out: Activity; summary of the method: as §1
[5] = molecular target: Cyclin-dependent kinase 1/cyclin B1 (Homo sapiens, UniProt P06493); assay: Inhibition of recombinant human full length His-tagged CDK1/cyclin B expressed in baculovirus expression system after 60 mins in presence of omnia peptide substrate by fluorescence based assay
Summary of the method: (§2)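 Recombinant human CDK1/cyclin B in kinase buffer with Omnia peptide substrate, ATP and DTT, with inhibitor at 0.1–10 µM. Reactions ran for 60 min at 30 °C, with fluorescence read at ex 360/em 485 nm. Initial velocity came from the RFU-versus-time slope and was plotted against concentration for a dose-response IC50 fit. Values are mean±SD of two determinations.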

[6] = tested on: MCF7; assay: Cell cycle arrest in human MCF7 cells assessed as accumulation at G2/M phase at GI50 concentration after 48 hrs by propidium iodide-staining based flow cytometry; assay type: functional
Summary of the method: (§3)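 Cells were trypsinized, washed in cold PBS, and 1 x 10^6 cells stained with 20 µg/ml PI plus 200 µg/ml RNase for 30 min at room temperature in the dark. At least 1x 10^4 cells were analysed by flow cytometry. Mean±SD of three experiments in triplicate.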

[7] = tested on: MCF7; assay: Cell cycle arrest in human MCF7 cells assessed as accumulation at G0/G1 phase at GI50 concentration after 48 hrs by propidium iodide-staining based flow cytometry (reference value: 63.5%); assay type: functional; summary of the method: as §3
[8] = molecular target: Cyclin-dependent kinase 1/cyclin B1 (Homo sapiens) (UniProt P06493+P14635); assay: Inhibition of recombinant human full length His-tagged CDK1/cyclin B expressed in baculovirus expression system at 0.1 to 10 uM after 60 mins in presence of omnia peptide substrate by fluorescence based assay; summary of the method: as §2
Chain of Cyclin-dependent kinase 1/cyclin B1 (Homo sapiens) (P06493 whole entry, looked up): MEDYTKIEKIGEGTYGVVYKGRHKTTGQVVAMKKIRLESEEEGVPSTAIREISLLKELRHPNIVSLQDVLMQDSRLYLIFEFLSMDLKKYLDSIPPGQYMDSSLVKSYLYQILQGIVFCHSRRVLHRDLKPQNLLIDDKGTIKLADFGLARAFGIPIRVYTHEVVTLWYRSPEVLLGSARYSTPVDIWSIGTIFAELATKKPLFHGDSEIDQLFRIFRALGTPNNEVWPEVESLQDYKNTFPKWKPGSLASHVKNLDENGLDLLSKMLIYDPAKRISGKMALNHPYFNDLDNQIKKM
Chain of Cyclin-dependent kinase 1/cyclin B1 (Homo sapiens) (P14635 whole entry, looked up): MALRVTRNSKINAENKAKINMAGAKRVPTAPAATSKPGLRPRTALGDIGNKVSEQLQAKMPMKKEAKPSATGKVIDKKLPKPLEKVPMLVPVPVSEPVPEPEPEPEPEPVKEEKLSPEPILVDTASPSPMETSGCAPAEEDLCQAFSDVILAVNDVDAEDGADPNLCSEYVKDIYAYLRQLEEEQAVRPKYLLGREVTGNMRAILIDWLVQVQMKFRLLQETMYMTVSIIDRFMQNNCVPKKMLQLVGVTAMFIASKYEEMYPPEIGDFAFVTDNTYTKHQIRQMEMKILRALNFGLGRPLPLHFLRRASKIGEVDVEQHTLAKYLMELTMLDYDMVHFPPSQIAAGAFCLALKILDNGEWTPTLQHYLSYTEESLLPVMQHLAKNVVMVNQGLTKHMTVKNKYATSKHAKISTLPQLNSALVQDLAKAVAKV

Chain of Cyclin-dependent kinase 1/cyclin B1 (P06493 whole entry): as the sequence (P06493 whole entry, looked up) above
Chain of Cyclin-dependent kinase 1/cyclin B1 (P14635 whole entry, further chain): as the sequence (P14635 whole entry, looked up) above

SMILES | Activity [1] [%] | Activity [2] [%] | Activity [3] [%] | viability at 0.05 µM [4] [%] | IC50 [5] [nM] | Activity [6] [%] | Activity [7] [%] | inhibition [8]
COCCn1cc(-c2nc(-c3c[nH]c4ncccc34)cs2)c2cc(OC)ccc21 | 54.2 | 0 | 0.1 | 45.8 | 1140 | >50 | – | –
COCCn1cc(-c2csc(-c3c[nH]c4ccc(Br)cc34)n2)c2cccnc21 | – | – | – | – | – | – | 9 | inactive
